From ChEMBL document CHEMBL5260840 (J Med Chem, 2019)

Experiments:
[1] = molecular target: T1, von Hippel-Lindau disease tumor suppressor/Bromodomain-containing protein 7 (Homo sapiens) (UniProt Q9NPI1+P40337); assay: PROTAC activity at VHL/BRD7 in human Ri-1 cells assessed as remaining BRD7 protein level at 1 uM incubated for 2 hrs by Western blot analysis relative to control; format: cell-based
[2] = molecular target: T2, von Hippel-Lindau disease tumor suppressor/Bromodomain-containing protein 9 (Homo sapiens) (UniProt Q9H8M2+P40337); assay: PROTAC activity at VHL/BRD9 in human Ri-1 cells assessed as remaining BRD9 protein level at 1 uM incubated for 2 hrs by Western blot analysis relative to control; format: cell-based
Outline: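 Ri-1 cells exposed to compound for the stated time before harvest; BRD9, BRD7 and β-actin measured by Western blot, band intensities quantified and set against DMSO-treated control.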

[3] = molecular target: T1, von Hippel-Lindau disease tumor suppressor/Bromodomain-containing protein 7 (Homo sapiens); assay: PROTAC activity at VHL/BRD7 in human HeLa cells assessed as remaining BRD7 protein level at 1 uM incubated for 4 hrs by Western blot analysis relative to control; format: cell-based
[4] = molecular target: T3, Protein cereblon/Bromodomain-containing protein 9 (Homo sapiens) (UniProt Q9H8M2+Q96SW2); assay: PROTAC activity at CRBN/BRD9 in human HeLa cells assessed as remaining BRD9 protein level at 1 uM incubated for 16 hrs by Western blot analysis relative to control; format: cell-based
Outline: (§1)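 HeLa cells given 1 µM compound for 16 h before harvest. BRD9, BRD7 and β-actin detected by Western blot; band intensities quantified.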

[5] = molecular target: T4, Protein cereblon/Bromodomain-containing protein 7 (Homo sapiens) (UniProt Q9NPI1+Q96SW2); assay: PROTAC activity at CRBN/BRD7 in human HeLa cells assessed as remaining BRD7 protein level at 1 uM incubated for 4 hrs by Western blot analysis relative to control; format: cell-based
Outline: (§2)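 Cells given 1 µM compound before harvest: HeLa 4 h, RI-1 2 h and 8 h. BRD9, BRD7 and β-actin detected by Western blot; band intensities quantified.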

[6] = molecular target: T4, Protein cereblon/Bromodomain-containing protein 7 (Homo sapiens); assay: PROTAC activity at CRBN/BRD7 in human HeLa cells assessed as remaining BRD7 protein level at 1 uM incubated for 16 hrs by Western blot analysis relative to control; format: cell-based; outline: as §1
[7] = molecular target: T3, Protein cereblon/Bromodomain-containing protein 9 (Homo sapiens); assay: PROTAC activity at CRBN/BRD9 in human HeLa cells assessed as remaining BRD9 protein level at 1 uM incubated for 4 hrs by Western blot analysis relative to control; format: cell-based; outline: as §2
EOL1 = assay: Antiproliferative activity against human EOL1 cells assessed as inhibition of cell growth incubated for 7 days by CellTiterGlo assay; format: functional, cell-based; details: EOL1, 168 h
A204 = assay: Antiproliferative activity against human A204 cells assessed as inhibition of cell growth incubated for 7 days by CellTiterGlo assay; format: functional, cell-based; details: A204, 168 h
[8] = molecular target: T2, von Hippel-Lindau disease tumor suppressor/Bromodomain-containing protein 9 (Homo sapiens); assay: PROTAC activity at VHL/BRD9 in human HeLa cells assessed as remaining BRD9 protein level at 1 uM incubated for 16 hrs by Western blot analysis relative to control; format: cell-based
Outline: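 HeLa cells treated with compound for the stated time before harvest; BRD9, BRD7 and β-actin detected by Western blot with β-actin loading control; band intensities quantified.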

[9] = molecular target: T1, von Hippel-Lindau disease tumor suppressor/Bromodomain-containing protein 7 (Homo sapiens); assay: PROTAC activity at VHL/BRD7 in human HeLa cells assessed as remaining BRD7 protein level at 1 uM incubated for 16 hrs by Western blot analysis relative to control; format: cell-based

T2 sequence (P40337 whole entry, looked up): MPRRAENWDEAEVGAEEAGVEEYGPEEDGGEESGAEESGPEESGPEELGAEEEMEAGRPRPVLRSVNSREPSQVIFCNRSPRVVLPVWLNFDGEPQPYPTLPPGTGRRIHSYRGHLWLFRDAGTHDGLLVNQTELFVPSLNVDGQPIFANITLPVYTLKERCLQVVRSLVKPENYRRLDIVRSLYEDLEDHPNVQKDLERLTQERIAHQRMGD
T2 sequence (Q9H8M2 whole entry, looked up): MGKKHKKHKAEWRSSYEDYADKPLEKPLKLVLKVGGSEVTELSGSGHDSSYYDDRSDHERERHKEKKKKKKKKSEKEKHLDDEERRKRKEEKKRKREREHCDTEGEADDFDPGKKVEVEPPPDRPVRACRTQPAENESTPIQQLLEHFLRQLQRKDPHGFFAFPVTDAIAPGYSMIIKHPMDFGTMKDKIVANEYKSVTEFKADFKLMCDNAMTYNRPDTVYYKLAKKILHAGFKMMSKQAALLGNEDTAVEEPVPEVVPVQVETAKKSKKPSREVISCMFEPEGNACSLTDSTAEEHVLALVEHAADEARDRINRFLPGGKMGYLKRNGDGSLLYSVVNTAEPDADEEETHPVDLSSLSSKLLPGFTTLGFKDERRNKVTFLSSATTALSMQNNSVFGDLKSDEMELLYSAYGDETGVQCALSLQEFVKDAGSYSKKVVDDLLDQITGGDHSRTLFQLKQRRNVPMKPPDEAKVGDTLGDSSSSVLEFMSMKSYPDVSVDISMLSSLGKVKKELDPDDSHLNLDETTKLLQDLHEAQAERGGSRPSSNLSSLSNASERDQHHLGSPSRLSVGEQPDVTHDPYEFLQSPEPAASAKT
T1 sequence (P40337 whole entry, looked up): as the sequence (P40337 whole entry, looked up) above
T1 sequence (Q9NPI1 whole entry, looked up): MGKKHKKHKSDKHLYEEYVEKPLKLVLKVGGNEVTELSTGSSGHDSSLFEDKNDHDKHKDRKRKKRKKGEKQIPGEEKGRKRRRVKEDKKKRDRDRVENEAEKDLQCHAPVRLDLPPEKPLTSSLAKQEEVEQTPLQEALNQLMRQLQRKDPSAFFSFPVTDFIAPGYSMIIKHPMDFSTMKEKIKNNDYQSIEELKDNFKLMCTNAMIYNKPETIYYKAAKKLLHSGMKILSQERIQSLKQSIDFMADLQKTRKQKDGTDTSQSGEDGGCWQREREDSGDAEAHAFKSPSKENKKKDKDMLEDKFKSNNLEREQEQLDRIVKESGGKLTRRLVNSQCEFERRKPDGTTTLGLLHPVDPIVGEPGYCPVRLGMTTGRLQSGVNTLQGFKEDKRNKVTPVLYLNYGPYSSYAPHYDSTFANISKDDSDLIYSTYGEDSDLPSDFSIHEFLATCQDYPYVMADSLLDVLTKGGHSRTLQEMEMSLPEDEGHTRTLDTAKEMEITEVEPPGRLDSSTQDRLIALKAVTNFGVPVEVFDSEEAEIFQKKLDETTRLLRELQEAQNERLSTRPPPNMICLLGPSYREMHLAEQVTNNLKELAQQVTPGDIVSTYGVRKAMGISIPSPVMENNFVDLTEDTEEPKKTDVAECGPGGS
T4 sequence (Q96SW2 whole entry, looked up): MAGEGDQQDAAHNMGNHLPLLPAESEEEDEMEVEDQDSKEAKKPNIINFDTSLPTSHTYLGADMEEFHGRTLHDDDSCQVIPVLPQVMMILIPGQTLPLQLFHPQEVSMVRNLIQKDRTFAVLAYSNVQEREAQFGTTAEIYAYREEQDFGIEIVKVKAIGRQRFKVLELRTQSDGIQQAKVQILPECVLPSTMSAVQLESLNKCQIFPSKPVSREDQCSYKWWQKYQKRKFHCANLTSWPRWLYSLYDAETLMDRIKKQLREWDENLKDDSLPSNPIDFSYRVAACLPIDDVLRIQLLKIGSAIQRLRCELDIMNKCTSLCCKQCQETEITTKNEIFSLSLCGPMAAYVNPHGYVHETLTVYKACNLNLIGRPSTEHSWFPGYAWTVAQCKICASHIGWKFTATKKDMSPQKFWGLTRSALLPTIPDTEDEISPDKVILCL
T4 sequence (Q9NPI1 whole entry, looked up): as the sequence (Q9NPI1 whole entry, looked up) above
T3 sequence (Q96SW2 whole entry, looked up): as the sequence (Q96SW2 whole entry, looked up) above
T3 sequence (Q9H8M2 whole entry, looked up): as the sequence (Q9H8M2 whole entry, looked up) above

Structure (SMILES) | Activity [1] [%] | Activity [2] [%] | Activity [3] [%] | further results
COc1cc(-c2cn(C)c(=O)c3cnccc23)c(OC)cc1CN1CCN(CCOCCOCCOCCOc2cc(-c3scnc3C)ccc2CNC(=O)[C@@H]2C[C@@H](O)CN2C(=O)[C@@H](NC(=O)C2(F)CC2)C(C)(C)C)CC1 | 134 | 127 | 206 | 
COc1cc(-c2cn(C)c(=O)c3cnccc23)cc(OC)c1CN1CCN(CCOCCOCCOCCOCC(=O)NCCNc2cccc3c2C(=O)N(C2CCC(=O)NC2=O)C3=O)CC1 (stereo not given) |  |  |  | Activity [4]: 11%; Activity [5]: 106%; Activity [6]: 94%; Activity [7]: 19%
COc1cc(-c2cn(C)c(=O)c3cnccc23)c(OC)cc1CN1CCN(CCCCCOCCOc2cc(-c3scnc3C)ccc2CNC(=O)[C@@H]2C[C@@H](O)CN2C(=O)[C@@H](NC(=O)C2(F)CC2)C(C)(C)C)CC1 | 102 | 89 | 336 | 
COc1cc(-c2cn(C)c(=O)c3cnccc23)c(OC)cc1CN1CC(NC(=O)COCCOCCOc2cc(-c3scnc3C)ccc2CNC(=O)[C@@H]2C[C@@H](O)CN2C(=O)[C@@H](NC(=O)C2(F)CC2)C(C)(C)C)C1 | 120 | 103 | 280 | 
COc1cc(-c2cn(C)c(=O)c3cnccc23)cc(OC)c1CN(C)C |  |  | 90 | IC50 (EOL1): 89.3 nM; IC50 (A204): 372 nM
COc1cc(-c2cn(C)c(=O)c3cnccc23)cc(OC)c1CN1CCN(CCCCCOCCOCC(=O)N[C@H](C(=O)N2C[C@H](O)C[C@H]2C(=O)NCc2ccc(-c3scnc3C)cc2)C(C)(C)C)CC1 |  |  | 106 | Activity [8]: 61%; Activity [9]: 80%
COc1cc(-c2cn(C)c(=O)c3cnccc23)cc(OC)c1CN1CC(NC(=O)COCCOCCOCCOc2cc(-c3scnc3C)ccc2CNC(=O)[C@@H]2C[C@@H](O)CN2C(=O)[C@@H](NC(=O)C2(F)CC2)C(C)(C)C)C1 | 98 | 89 | 103 | 
COc1cc(-c2cn(C)c(=O)c3cnccc23)c(OC)cc1CN1CC(NC(=O)CCCCOCCOc2cc(-c3scnc3C)ccc2CNC(=O)[C@@H]2C[C@@H](O)CN2C(=O)[C@@H](NC(=O)C2(F)CC2)C(C)(C)C)C1 | 97 | 94 | 250 | 
COc1cc(-c2cn(C)c(=O)c3cnccc23)c(OC)cc1CN1CC(NC(=O)COCCOCCOCCOc2cc(-c3scnc3C)ccc2CNC(=O)[C@@H]2C[C@@H](O)CN2C(=O)[C@@H](NC(=O)C2(F)CC2)C(C)(C)C)C1 | 85 | 95 | 138 | 
COc1cc(-c2cn(C)c(=O)c3cnccc23)cc(OC)c1CN1CCN(CCOCCOCCOCC(=O)N[C@H](C(=O)N2C[C@H](O)C[C@H]2C(=O)NCc2ccc(-c3scnc3C)cc2)C(C)(C)C)CC1 |  |  | 107 | Activity [8]: 95%; Activity [9]: 106%
COc1cc(-c2cn(C)c(=O)c3cnccc23)c(OC)cc1CN1CC(NC(=O)CCCCOc2cc(-c3scnc3C)ccc2CNC(=O)[C@@H]2C[C@@H](O)CN2C(=O)[C@@H](NC(=O)C2(F)CC2)C(C)(C)C)C1 | 131 | 110 | 54 | 
COc1cc(-c2cn(C)c(=O)c3cnccc23)cc(OC)c1CN1CCN(CCOCCOCCOCCOCCOc2cc(-c3scnc3C)ccc2CNC(=O)[C@@H]2C[C@@H](O)CN2C(=O)[C@@H](NC(=O)C2(C#N)CC2)C(C)(C)C)CC1 |  |  | 89 | Activity [8]: 98%; Activity [9]: 124%
COc1cc(-c2cn(C)c(=O)c3cnccc23)c(OC)cc1CN1CCN(CCOCCOc2cc(-c3scnc3C)ccc2CNC(=O)[C@@H]2C[C@@H](O)CN2C(=O)[C@@H](NC(=O)C2(F)CC2)C(C)(C)C)CC1 | 98 | 94 | 3 | 
COc1cc(-c2cn(C)c(=O)c3cnccc23)c(OC)cc1CN(C)C |  |  |  | IC50 (EOL1): 339 nM; IC50 (A204): 3550 nM
COc1cc(-c2cn(C)c(=O)c3cnccc23)cc(OC)c1CN1CC(NC(=O)COCCOc2cc(-c3scnc3C)ccc2CNC(=O)[C@@H]2C[C@@H](O)CN2C(=O)[C@@H](NC(=O)C2(F)CC2)C(C)(C)C)C1 | 125 | 109 | 29 | 
COc1cc(-c2cn(C)c(=O)c3cnccc23)cc(OC)c1CN1CCN(CCOCCOCCOc2cc(-c3scnc3C)ccc2CNC(=O)[C@@H]2C[C@@H](O)CN2C(=O)[C@@H](NC(C)=O)C(C)(C)C)CC1 |  |  | 95 | Activity [8]: 156%; Activity [9]: 107%

Structure (SMILES) | Activity [1] [%] | Activity [2] [%] | Activity [3] [%] | further results
COc1cc(-c2cn(C)c(=O)c3cnccc23)cc(OC)c1CN1CCN(CCOCCOCCOCCOCCOc2cc(-c3scnc3C)ccc2CNC(=O)[C@@H]2C[C@@H](O)CN2C(=O)[C@@H](NC(C)=O)C(C)(C)C)CC1 |  |  | 109 | Activity [8]: 114%; Activity [9]: 98%
COc1cccc2c1C(=O)c1c(O)c3c(c(O)c1C2=O)C[C@@](O)(C(=O)CO)C[C@@H]3O[C@H]1C[C@H](N)[C@H](O)[C@H](C)O1 [DOXORUBICIN] |  |  |  | IC50 (EOL1): 1.27 nM; IC50 (A204): 6.48 nM
COc1cc(-c2cn(C)c(=O)c3cnccc23)c(OC)cc1CN1CCN(CCCCCOc2cc(-c3scnc3C)ccc2CNC(=O)[C@@H]2C[C@@H](O)CN2C(=O)[C@@H](NC(=O)C2(F)CC2)C(C)(C)C)CC1 | 65 | 65 | 151 | 
COc1cc(-c2cn(C)c(=O)c3cnccc23)cc(OC)c1CN1CCN(CCOCCOCCOCCOCCOc2cc(-c3scnc3C)ccc2CNC(=O)[C@@H]2C[C@@H](O)CN2C(=O)[C@@H](NC(=O)C2(F)CC2)C(C)(C)C)CC1 |  |  | 110 | Activity [8]: 97%; Activity [9]: 163%
COc1cc(-c2cn(C)c(=O)c3cnccc23)cc(OC)c1CN1CCN(CCOCCOCCOCCOc2cc(-c3scnc3C)ccc2CNC(=O)[C@@H]2C[C@@H](O)CN2C(=O)[C@@H](NC(=O)C2(F)CC2)C(C)(C)C)CC1 | 125 | 105 | 182 | 
COc1cc(-c2cn(C)c(=O)c3cnccc23)cc(OC)c1CN1CC(NC(=O)COCCOCCOc2cc(-c3scnc3C)ccc2CNC(=O)[C@@H]2C[C@@H](O)CN2C(=O)[C@@H](NC(=O)C2(F)CC2)C(C)(C)C)C1 | 92 | 95 | 53 | 
COc1cc(-c2cn(C)c(=O)c3cnccc23)cc(OC)c1CN1CCN(CCOCCOCCOc2cc(-c3scnc3C)ccc2CNC(=O)[C@@H]2C[C@@H](O)CN2C(=O)[C@@H](NC(=O)C2(C#N)CC2)C(C)(C)C)CC1 |  |  | 88 | Activity [8]: 63%; Activity [9]: 187%
COc1cc(-c2cn(C)c(=O)c3cnccc23)c(OC)cc1CN1CCN(CCOCCOCCOc2cc(-c3scnc3C)ccc2CNC(=O)[C@@H]2C[C@@H](O)CN2C(=O)[C@@H](NC(=O)C2(F)CC2)C(C)(C)C)CC1 | 149 | 125 | 126 | 
COc1cc(-c2cn(C)c(=O)c3cnccc23)c(OC)cc1CN1CC(NC(=O)COCCOc2cc(-c3scnc3C)ccc2CNC(=O)[C@@H]2C[C@@H](O)CN2C(=O)[C@@H](NC(=O)C2(F)CC2)C(C)(C)C)C1 | 112 | 99 | 158 | 
COc1cc(-c2cn(C)c(=O)c3cnccc23)cc(OC)c1CN1CC(NC(=O)CCCCOc2cc(-c3scnc3C)ccc2CNC(=O)[C@@H]2C[C@@H](O)CN2C(=O)[C@@H](NC(=O)C2(F)CC2)C(C)(C)C)C1 | 70 | 68 | 25 | 
COc1cc(-c2cn(C)c(=O)c3cnccc23)cc(OC)c1CN1CCN(CCCCCOCCOc2cc(-c3scnc3C)ccc2CNC(=O)[C@@H]2C[C@@H](O)CN2C(=O)[C@@H](NC(=O)C2(F)CC2)C(C)(C)C)CC1 | 83 | 69 | 98 | 
COc1cc(-c2cn(C)c(=O)c3cnccc23)cc(OC)c1CN1CCN(CCOCCOCCOCCOCCOCC(=O)N[C@H](C(=O)N2C[C@H](O)C[C@H]2C(=O)NCc2ccc(-c3scnc3C)cc2)C(C)(C)C)CC1 |  |  | 104 | Activity [8]: 112%; Activity [9]: 54%
COc1cc(-c2cn(C)c(=O)c3cnccc23)cc(OC)c1CN1CC(NC(=O)CCCCOCCOc2cc(-c3scnc3C)ccc2CNC(=O)[C@@H]2C[C@@H](O)CN2C(=O)[C@@H](NC(=O)C2(F)CC2)C(C)(C)C)C1 | 106 | 92 | 31 | 
COc1cc(-c2cn(C)c(=O)c3cnccc23)cc(OC)c1CN(C)CC(=O)NCCOCCOCCNc1cccc2c1C(=O)N(C1CCC(=O)NC1=O)C2=O (stereo not given) |  |  |  | IC50 (EOL1): 4.87 nM; IC50 (A204): 89.8 nM
COc1cc(-c2cn(C)c(=O)c3cnccc23)cc(OC)c1CN1CCN(C(=O)COCCOCCOCN[C@H](C(=O)N2C[C@H](O)C[C@H]2C(=O)NCc2ccc(-c3scnc3C)cc2)C(C)(C)C)CC1 |  |  |  | Activity [8]: 73%; Activity [9]: 113%
